Screens from PubChem BioAssay.
The list is not random: actives were taken first. Their share in the collection is about 1.8%.
Platelet DG rel = inhibitors of platelet dense granule secretion, primary screen, cell-based, MLPCN, human platelets; human platelet-rich plasma, SFLLRN dense granule ATP release, luminescence; inhibition, %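 (compounds screened at 7.5 µM in platelet-rich plasma)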; 300,000 compounds, 0.22% hits;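 active = mean replicate score, as percent of positive control, at or above 50; inconclusive = mean below 50 but at least one replicate at or above 50; inactive = mean and every replicate below 50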
Runt-SMMHC FRET = inhibitors of RUNX1 Runt–CBFb-SMMHC binding, primary screen, biochemical, FRET, Cerulean-Runt, Venus-CBFb-SMMHC, uHTS; Cerulean-Runt/Venus-CBFb-SMMHC FRET ratio 530/480, 1 h; 220,000 compounds, 0.74% hits; Runt-related transcription factor 1 (Homo sapiens) + Core-binding factor subunit beta …; AID 1434, 2008; inhibition, % at 20 µM;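 active = mean inhibition across duplicate retests at 20 µM reaching about 50%, limit read from the data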;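 note: inhibitors lower the FRET ratio by blocking Runt binding to CBFb-SMMHC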
Target sequence (Q01196 whole entry, looked up): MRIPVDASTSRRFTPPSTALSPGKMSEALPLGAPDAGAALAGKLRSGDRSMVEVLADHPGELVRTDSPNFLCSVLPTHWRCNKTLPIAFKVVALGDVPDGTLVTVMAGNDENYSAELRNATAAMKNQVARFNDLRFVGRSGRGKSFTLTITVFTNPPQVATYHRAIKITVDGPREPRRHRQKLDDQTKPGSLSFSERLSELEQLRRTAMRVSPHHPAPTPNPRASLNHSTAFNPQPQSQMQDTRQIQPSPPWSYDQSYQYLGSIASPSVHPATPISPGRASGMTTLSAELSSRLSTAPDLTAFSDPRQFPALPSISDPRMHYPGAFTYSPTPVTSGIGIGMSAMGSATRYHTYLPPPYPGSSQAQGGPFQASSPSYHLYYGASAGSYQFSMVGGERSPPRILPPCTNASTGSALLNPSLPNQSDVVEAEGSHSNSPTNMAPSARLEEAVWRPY
Target sequence (Q13951 whole entry, looked up): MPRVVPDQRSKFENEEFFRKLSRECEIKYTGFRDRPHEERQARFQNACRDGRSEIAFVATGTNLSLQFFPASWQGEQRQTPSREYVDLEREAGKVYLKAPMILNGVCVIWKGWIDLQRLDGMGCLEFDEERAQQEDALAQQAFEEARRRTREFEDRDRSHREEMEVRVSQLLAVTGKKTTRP
Runt-CBFb FRET = inhibitors of RUNX1 Runt–CBFb binding, primary screen, biochemical, FRET, Cerulean-Runt, Venus-CBFb, uHTS | Runt-related transcription factor 1 (Homo sapiens) + Core-binding factor subunit beta … | Cerulean-Runt/Venus-CBFb FRET ratio 530/480, 1 h | inhibition, % at 20 µM | 220,000 compounds, 0.46% hits;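 active = inhibition over about 50% at 20 µM in the single-dose screen, limit read from the data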
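Reagent – Venus-CBFb binding partner, 100 nM · Assay system – Cerulean-tagged RUNX1 Runt domain (FRET donor) fusion protein · Input – 100 nM per protein · Incubation – two 1 h room-temperature incubations shielded from light · Measured by – FRET fluorescence · Medium – Tris buffer pH 7.5 with salts and BSA · Benchmarks – unlabeled CBFb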
Rce1 inhib = yeast Rce1p protease inhibitors, primary screen, biochemical, fluorescence, cell-free homogeneous | yeast membranes, quenched prenylated peptide cleavage fluorescence | 290,000 compounds, 0.27% hits | CAAX prenyl protease 2 (Saccharomyces cerevisiae (strain ATCC 204508 / S288c)), Q03530 | calls only;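 active = fall in fluorescence gain of 50% or more versus controls, with final raw signal at or below 3038400; inconclusive = same 50% fall but final raw signal above 3038400; inactive = fall in fluorescence gain under 50%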
RanGTP-Impb inh = inhibitors of RanGTP-importin-beta interaction, primary screen, biochemical, FRET, CFP-Ran, YFP-importin-beta, homogeneous | Ran GTPase (GTP-bound) - importin-beta complex | cell-free CFP-Ran/YFP-importin-beta FRET ratio | inhibition, % (concentration not given with the values) | 300,000 compounds, 1.1% hits | AID 2216, 2009;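 active = more than half of the replicate wells show a fall in the fluorescence ratio signal beyond about 16%, limit read from the data, passing the limit was not always enough; inconclusive = exactly half of the replicate wells pass the set limit; inactive = fewer than half of replicates pass the limit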
Runt-CBFb TRFRET = inhibitors of RUNX1 Runt–CBFb binding, biochemical, TR-FRET. 480 compounds, 20% hits. TR-FRET RUNX1 Runt domain-CBFb binding. shares compounds with Runt-CBFb FRET. inhibition, % at 20 µM; in the data active = inhibition above about 40%
YIC counter = YIC intramolecular FRET probe signal interference, dose response, counter-screen for RanGTP-importin-beta inhibitor project, biochemical, fluorescence FRET. IC50, µM. Purified YIC probe, intramolecular FRET ratio YFP/CFP. 1,000 compounds, 40% hits. shares compounds with RanGTP-Impb inh;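 active = fitted half-maximal inhibitory concentration no more than tenfold above the top dose tested; inconclusive = flat fit with 30 to 70% activity, or poor fit; inactive = half-maximal concentration beyond tenfold above the top dose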
Numbers stand for hits; i = inactive; ? = inconclusive; nt = no result given; ! = repeats disagree.

SMILES | Platelet DG rel | Runt-SMMHC FRET | Runt-CBFb FRET | Rce1 inhib | RanGTP-Impb inh | Runt-CBFb TRFRET | YIC counter
CC(=O)c1sc2nc(C)c3c(c2c1N)CCCC3 | i | 90 | i | i | 31 | nt | 14
COc1cc(O)sc1C=Nc1ccc(Cl)cc1Cl | i | i | i | i | i | nt | nt
Cc1cc(C(=O)Nc2cc(Br)ccc2O)on1 | i | nt | nt | i | i | nt | nt
CCCCn1c(NC(=O)c2ccc(Br)o2)c(S(=O)(=O)c2ccccc2)c2nc3ccccc3nc21 | i | 136 | 64 | i | 25 | i | 4.9
CCNC(=O)/C(C#N)=C/c1c(N2CCN(c3ccccc3)CC2)nc2ccccn2c1=O | i | nt | nt | i | i | nt | nt
C=CCn1c(N)c(C(=O)OCCC)c2nc3ccccc3nc21 | i | 119 | 69 | i | 21 | i | i
O=c1[nH]c(-[n+]2ccc3ccccc3c2)c(/C=N/N=C(\[O-])c2ccccc2)s1 | i | nt | nt | i | 25 | nt | i
Cc1cc2c(c(=O)n1CCc1ccccc1)C(c1ccco1)C(C#N)=C(N)O2 (stereo not given) | i | nt | 62 | i | i | i | nt
CCOC(=O)C1=C(Cc2ccc(C)cc2)C(=O)c2ccccc2C1=O | i | 51 | 50 | i | i | i | nt
CC1Sc2ccc(S(=O)(=O)N(C)Cc3ccccc3)cc2NC1=O (stereo not given) | i | nt | nt | i | i | nt | nt
COCCN1C=C(C(=O)OC)C(c2cc(Br)c(OC)c(OC)c2)C(C(=O)OC)=C1 | i | 142 | 73 | i | 20 | i | 31
CCN1CCc2c(sc(NC(=O)c3ccc(S(=O)(=O)N4CCOCC4)cc3)c2C(N)=O)C1 | i | i | i | i | ? | nt | nt
Cc1cccc(-c2nnc(NC(=O)c3ccc(N4C(=O)CCC4=O)cc3)s2)c1 | i | i | i | i | 17 | nt | i
Cc1ccccc1-c1nnc(NC(=O)c2ccc(N3C(=O)CCC3=O)cc2)s1 | i | i | i | i | i | nt | nt
O=c1[nH]c2c(s1)C(c1ccco1)C1C3CCC(C3)C1S2 (stereo not given) | i | i | i | i | 24 | nt | i
Cc1ccc(N=Cc2cc3c(cc2[N+](=O)[O-])OCO3)cc1[N+](=O)[O-] | i | nt | nt | i | 20 | nt | i
CCN1C2=C(C(=O)CCC2)C(c2ccc(O)c(Br)c2)C2=C1CCCC2=O | i | 122 | 54 | i | 35 | i | 8.4
CC1=Nc2ccccc2/C1=C\c1nc(-c2ccc(F)cc2)oc1O | i | i | i | i | 22 | nt | i
O=C(COc1ccccc1)Nc1nc2c(s1)CCCC2 | i | nt | nt | i | i | nt | nt
CNS(=O)(=O)c1ccc(CCC(=O)N2CCOCC2)cc1 | i | nt | nt | i | i | nt | nt
CC(=O)N1CCc2c(sc(NC(=O)c3ccc4c(c3)OCCO4)c2C#N)C1 | i | 90 | 65 | i | 39 | i | 52
CN(C)S(=O)(=O)c1cccc(NC(=O)CNC2CCCCC2)c1 | i | i | i | i | 27 | nt | i
CC(C)(C)NC(=S)NCc1ccc2c(c1)OCO2 | i | i | i | i | i | nt | nt
CNc1cc(F)nc(F)n1 | i | i | i | i | 27 | nt | 22
CC(=O)Nc1ccc(S(=O)(=O)NCC(=O)OCC(=O)NCc2ccco2)cc1 | i | nt | nt | i | i | nt | nt
SMILES | Platelet DG rel | Runt-SMMHC FRET | Runt-CBFb FRET | Rce1 inhib | RanGTP-Impb inh | Runt-CBFb TRFRET | YIC counter
CCCCOCCCNC(=O)C1c2ccccc2Oc2ccccc21 | i | nt | nt | i | i | nt | nt
CCOC(=O)c1ccc(NC(=O)Nc2c(C)nn(C)c2C)cc1 | i | i | i | i | i | nt | nt
CC(C)(C)NC(=S)NCc1ccco1 | i | i | i | i | i | nt | nt
S=C(c1ccc(Br)cc1)N1CCN(Cc2ccccc2)CC1 | i | i | 54 | i | i | i | nt
CCCCNc1nc2ccccc2nc1NS(=O)(=O)c1ccc(F)cc1 | i | nt | nt | i | ? | nt | nt
Cc1nc(-c2nc(-c3c(C(=O)NNC(=O)Nc4cccc(Cl)c4)noc3C)cs2)cs1 | i | i | i | i | i | nt | nt
C/C(=N\NC(=S)NCc1ccccc1)c1cccc(Br)c1 | i | i | i | i | 46 | nt | i
CCC1CN(C)C2Cc3c([nH]c4ccccc34)C(=O)CC1C2C(=O)OC (stereo not given) | i | i | i | i | i | nt | nt
Cc1noc(C)c1C(=O)Nc1sc2c(c1C(N)=O)CCC2 | i | i | i | i | 26 | nt | i
COc1ccc(NS(=O)(=O)c2cc(NC(=O)c3cccs3)ccc2N2CCOCC2)cc1 | i | i | i | i | 16 | nt | i
CCOc1ccc(NC(=O)CCNS(=O)(=O)c2ccc3c(c2)CC(C)N3C(C)=O)cc1 (stereo not given) | i | nt | nt | i | i | nt | nt
CCOCCCNC(=O)/C(C#N)=C/c1cc(Br)c(O)c(Br)c1 | i | 116 | 68 | i | 38 | i | 15
Nc1ncnc2c1cnn2-c1ccccc1 | i | i | i | i | i | nt | nt
COc1cc2oc3ccccc3c2cc1N(CC(=O)N1CCCCC1)S(=O)(=O)c1ccc(C)cc1 | i | i | i | i | i | nt | nt
O=C(COc1ccc2ccc(=O)oc2c1)NC(Cc1ccc(Cl)cc1)C(=O)O (stereo not given) | i | nt | nt | i | ? | nt | nt
CC(=O)c1ccc(NC(=O)C(C)n2c3ccccc3c3nc(=O)cc(C)n32)cc1 (stereo not given) | i | i | i | i | i | nt | nt
S=C1CSc2ccccc2N1 | i | i | 53 | i | i | i | nt
O=C(c1c[nH]c2ccccc12)C(Cl)c1ccccc1 (stereo not given) | i | nt | nt | i | i | nt | nt
CN(C)C=NC(=O)c1cc(C(=O)c2ccccc2Cl)c[nH]1 | i | i | i | i | i | nt | nt
CCc1c(C)c2cc(Cl)c(O)c(CN3CCCCC3)c2oc1=O | i | 156 | 85 | ? | 22 | i | 26
CCc1ccc(S(=O)(=O)Nc2ccc(-c3nc4cccnc4s3)cc2)s1 | i | 148 | 80 | i | 40 | i | 9.7
Cc1ccc(Cl)cc1-n1c(=O)cc(N2CC(C)OC(C)C2)[nH]c1=O (stereo not given) | i | i | i | i | 56 | nt | i
CCOc1ccc(Nc2c3ccccc3nc3ccccc23)cc1 | i | i | 60 | i | 54 | 41 | i
CCCCn1nc2cc(C(=O)NCc3ccco3)ccc2c1OCC | i | i | i | i | i | nt | nt
